Values after ≈ are worked out from the molar mass of the structure shown. Active and inactive are the calls of the source. No cut-off for these calls is given here.
Legend:
[1] = test system: Chrysosporium keratinophilum; assay: Antifungal activity against Chrysosporium keratinophilum at 1 mg/ml incubated for 3 days; type: functional; conditions: for zone of inhibition at 1000 µg/mL: 72 h, read-out: IZ
In short: (§1)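 Well plate method on potato dextrose agar. Fungal stock suspended in distilled water with Tween 80 and swabbed over plates. Samples in DMSO at 1 and 0.5 mg/mL added to wells, incubated 25 °C for 3 days, then scored for inhibition zones; fluconazole standard.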

Pseudomonas aeruginosa [2] = assay: Antibacterial activity against Pseudomonas aeruginosa at 1 mg/ml incubated for 18 hrs by well plate technique; type: functional; conditions: for zone of inhibition at 1000 µg/mL: read-out: DIZ
In short: (§2)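 Bacteria kept on nutrient agar at 37 °C, grown statically in nutrient broth (start ~10-100 cfu/mL) at 37 °C for 18-24 h. Suspensions diluted in saline and spread on nutrient agar, then wells cut with a cork borer. Compound in DMSO at 1 or 0.5 mg/mL added to wells, 37 °C, 18 h. Inhibition zone diameter measured minus DMSO value; triplicate; streptomycin standard.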

Staphylococcus aureus [3] = assay: Antibacterial activity against Staphylococcus aureus at 1 mg/ml incubated for 18 hrs by well plate technique; type: functional; conditions: for zone of inhibition at 1000 µg/mL: read-out: DIZ; in short: as §2
[4] = Antioxidant activity assessed as DPPH radical scavenging activity incubated for 10 mins by UV-visible spectrometry; type: physicochemical
In short: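 DPPH free-radical scavenging; absorbance read at 517 nm against a methanol blank. % scavenging = (A control − A sample)/A control × 100.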

Candida albicans [5] = assay: Antifungal activity against Candida albicans at 0.5 mg/ml incubated for 3 days; type: functional; conditions: for zone of inhibition at 500 µg/mL: 72 h, read-out: IZ; in short: as §1
Salmonella typhi [6] = assay: Antibacterial activity against Salmonella typhi at 1 mg/ml incubated for 18 hrs by well plate technique; type: functional; conditions: for diameter of the inhibition zone (DIZ): Salmonella enterica subsp. enterica serovar Typhi; for zone of inhibition at 1000 µg/mL: Salmonella enterica, read-out: DIZ
In short: (§3)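 Well diffusion on nutrient agar; strains kept on nutrient agar at 37 °C, grown statically in nutrient broth 18-24 h at 37 °C, diluted in saline, 0.1 ml spread per plate. Compounds in DMSO at 1 and 0.5 mg/mL added to cork-bored wells; 18 h at 37 °C. Inhibition zone diameter measured, DMSO value subtracted; triplicate; streptomycin reference.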

[7] = test system: Chrysosporium keratinophilum; assay: Antifungal activity against Chrysosporium keratinophilum at 0.5 mg/ml incubated for 3 days; type: functional; conditions: for zone of inhibition at 500 µg/mL: 72 h, read-out: IZ; in short: as §1
Candida albicans [8] = assay: Antifungal activity against Candida albicans at 1 mg/ml incubated for 3 days; type: functional; conditions: for zone of inhibition at 1000 µg/mL: 72 h, read-out: IZ; in short: as §1
Aspergillus flavus [9] = assay: Antifungal activity against Aspergillus flavus at 1 mg/ml incubated for 3 days; type: functional; conditions: for zone of inhibition at 1000 µg/mL: 72 h, read-out: IZ; in short: as §1
Salmonella typhi [10] = assay: Antibacterial activity against Salmonella typhi at 0.5 mg/ml incubated for 18 hrs by well plate technique; type: functional; conditions: for diameter of the inhibition zone (DIZ): Salmonella enterica subsp. enterica serovar Typhi; for zone of inhibition at 500 µg/mL: Salmonella enterica, read-out: DIZ; in short: as §3
Staphylococcus aureus [11] = assay: Antibacterial activity against Staphylococcus aureus at 0.5 mg/ml incubated for 18 hrs by well plate technique; type: functional; conditions: for zone of inhibition at 500 µg/mL: read-out: DIZ; in short: as §2
[12] = test system: Mycobacterium tuberculosis; assay: Antitubercular activity against Mycobacterium tuberculosis H37Rv ATCC 27294/XDR-TB incubated for 28 days by agar dilution method; type: functional; conditions: 672 h
In short: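 Agar dilution: two-fold dilutions in Middlebrook 7H11 agar with OADC. Inoculum from fresh 7H11/OADC slants adjusted to 1 mg/mL wet weight in 0.05% Tween 80 saline, diluted 10^-2 (~10⁷ cfu/mL); 5 µL spotted per tube. Incubated 37 °C; MIC, lowest concentration fully inhibiting growth, read after 28 days, in triplicate.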

Aspergillus flavus [13] = assay: Antifungal activity against Aspergillus flavus at 0.5 mg/ml incubated for 3 days; type: functional; conditions: for zone of inhibition at 500 µg/mL: 72 h, read-out: IZ; in short: as §1
Escherichia coli [14] = assay: Antibacterial activity against Escherichia coli at 0.5 mg/ml incubated for 18 hrs by well plate technique; type: functional; conditions: for zone of inhibition at 500 µg/mL: read-out: DIZ; in short: as §2
Escherichia coli [15] = assay: Antibacterial activity against Escherichia coli at 1 mg/ml incubated for 18 hrs by well plate technique; type: functional; conditions: for zone of inhibition at 1000 µg/mL: read-out: DIZ; in short: as §2
Pseudomonas aeruginosa [16] = assay: Antibacterial activity against Pseudomonas aeruginosa at 0.5 mg/ml incubated for 18 hrs by well plate technique; type: functional; conditions: for zone of inhibition at 500 µg/mL: read-out: DIZ; in short: as §2

Row | Structure (SMILES) | inhibition (INH) [4] [%] | MIC [12] [mg/L] | zone of inhibition at 1000 µg/mL [1] [mm] | zone of inhibition at 1000 µg/mL (Pseudomonas aeruginosa [2]) [mm] | zone of inhibition at 1000 µg/mL (Staphylococcus aureus [3]) [mm] | zone of inhibition at 500 µg/mL (Candida albicans [5]) [mm] | zone of inhibition at 1000 µg/mL (Salmonella typhi [6]) [mm] | zone of inhibition at 500 µg/mL [7] [mm] | zone of inhibition at 1000 µg/mL (Candida albicans [8]) [mm] | zone of inhibition at 1000 µg/mL (Aspergillus flavus [9]) [mm] | zone of inhibition at 500 µg/mL (Salmonella typhi [10]) [mm] | zone of inhibition at 500 µg/mL (Staphylococcus aureus [11]) [mm] | zone of inhibition at 500 µg/mL (Aspergillus flavus [13]) [mm] | zone of inhibition at 500 µg/mL (Escherichia coli [14]) [mm] | zone of inhibition at 1000 µg/mL (Escherichia coli [15]) [mm] | zone of inhibition at 500 µg/mL (Pseudomonas aeruginosa [16]) [mm] | further results
1 | COc1ccc(-c2nc3sc(-c4ccccc4Cl)nn3c2-c2nc3cc([N+](=O)[O-])ccc3[nH]2)cc1 | 22.1 | 50 (≈ 99.4 µM) |  |  |  |  |  |  |  |  |  |  |  |  |  |  | inhibition zone (IZ) [1]: inactive; diameter of the inhibition zone (DIZ) (Pseudomonas aeruginosa [2]): inactive; diameter of the inhibition zone (DIZ) (Staphylococcus aureus [3]): inactive; inhibition zone (IZ) (Candida albicans [5]): inactive; diameter of the inhibition zone (DIZ) (Salmonella typhi [6]): inactive; inhibition zone (IZ) [7]: inactive; inhibition zone (IZ) (Candida albicans [8]): inactive; inhibition zone (IZ) (Aspergillus flavus [9]): inactive; diameter of the inhibition zone (DIZ) (Salmonella typhi [10]): inactive; diameter of the inhibition zone (DIZ) (Staphylococcus aureus [11]): inactive; inhibition zone (IZ) (Aspergillus flavus [13]): inactive; diameter of the inhibition zone (DIZ) (Escherichia coli [14]): inactive; diameter of the inhibition zone (DIZ) (Escherichia coli [15]): inactive; diameter of the inhibition zone (DIZ) (Pseudomonas aeruginosa [16]): inactive
2 | CC[C@@H](CO)NCCN[C@@H](CC)CO [ETHAMBUTOL] |  | 3.13 (≈ 15.3 µM) |  |  |  |  |  |  |  |  |  |  |  |  |  |  | 
3 | Cc1nn2c(-c3nc4cc(Cl)ccc4[nH]3)c(-c3ccc(F)cc3)nc2s1 | 39.5 | 25 (≈ 65.1 µM) | 8 | 13 | 9 | 7 | 10 | 6 | 9 | 7 | 7 | 6 | 5 | 8 | 11 | 10 | 
4 | COc1ccc(-c2nc3sc(-c4ccc(C)cc4)nn3c2-c2nc3cc([N+](=O)[O-])ccc3[nH]2)cc1 | 25.1 | 12.5 (≈ 25.9 µM) |  |  |  |  |  |  |  |  |  |  |  |  |  |  | inhibition zone (IZ) [1]: inactive; diameter of the inhibition zone (DIZ) (Pseudomonas aeruginosa [2]): inactive; diameter of the inhibition zone (DIZ) (Staphylococcus aureus [3]): inactive; inhibition zone (IZ) (Candida albicans [5]): inactive; diameter of the inhibition zone (DIZ) (Salmonella typhi [6]): inactive; inhibition zone (IZ) [7]: inactive; inhibition zone (IZ) (Candida albicans [8]): inactive; inhibition zone (IZ) (Aspergillus flavus [9]): inactive; diameter of the inhibition zone (DIZ) (Salmonella typhi [10]): inactive; diameter of the inhibition zone (DIZ) (Staphylococcus aureus [11]): inactive; inhibition zone (IZ) (Aspergillus flavus [13]): inactive; diameter of the inhibition zone (DIZ) (Escherichia coli [14]): inactive; diameter of the inhibition zone (DIZ) (Escherichia coli [15]): inactive; diameter of the inhibition zone (DIZ) (Pseudomonas aeruginosa [16]): inactive
5 | COc1ccc(-c2nc3sc(-c4ccc(F)cc4)nn3c2-c2nc3cc(Cl)ccc3[nH]2)cc1 | 38.6 | 50 (≈ 105 µM) | 4 | 2 | 4 | 2 | 3 | 1 | 5 | 4 | 0 | 1 | 2 | 1 | 5 | 1 | 
6 | NNC(=O)c1ccncc1 [ISONIAZID] |  | 0.1 (≈ 0.729 µM) |  |  |  |  |  |  |  |  |  |  |  |  |  |  | 
7 | NC(=O)c1cnccn1 [PYRAZINAMIDE] |  | 50 (≈ 406 µM) |  |  |  |  |  |  |  |  |  |  |  |  |  |  | 
8 | CN[C@@H]1[C@H](O[C@H]2[C@H](O[C@H]3[C@H](O)[C@@H](O)[C@H](N=C(N)N)[C@@H](O)[C@@H]3N=C(N)N)O[C@@H](C)[C@]2(O)C=O)O[C@@H](CO)[C@H](O)[C@H]1O [STREPTOMYCIN] |  |  |  | 16.7 | 16.8 |  | 17.2 |  |  |  | 15.7 | 12.5 |  | 14.3 | 18.6 | 13.6 | 
9 | Cc1cc(C(C)(C)C)c(O)c(C(C)(C)C)c1 [BUTYLATED HYDROXYTOLUENE] | 88.6 |  |  |  |  |  |  |  |  |  |  |  |  |  |  |  | 
10 | OC(Cn1cncn1)(Cn1cncn1)c1ccc(F)cc1F [FLUCONAZOLE] |  |  | 16 |  |  | 20 |  | 14 | 23 | 14 |  |  | 10 |  |  |  | 

Reference: ChEMBL document CHEMBL3414425, “Synthesis and biological evaluation of new imidazo[2,1-b][1,3,4]thiadiazole-benzimidazole derivatives” (Eur J Med Chem, 2015)
